Rows were chosen to be rich in hits. Some 3.3% of all compounds tested hit in one or more screens of this group.
E-selectin induc = E-selectin induction in HUVECs, primary screen, imaging, HUVEC, immunofluorescence imaging, single point. activation, % at 7.58 µM. P16581. 260,000 tested, 0.37% active. normalized: neutral wells 0, TNF-alpha wells 100;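 active = mean E-selectin-positive cell signal at least 10% of the positive control, reached in at least 60% of replicates, without over 20% cell loss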
Target sequence (P16581 whole entry, looked up): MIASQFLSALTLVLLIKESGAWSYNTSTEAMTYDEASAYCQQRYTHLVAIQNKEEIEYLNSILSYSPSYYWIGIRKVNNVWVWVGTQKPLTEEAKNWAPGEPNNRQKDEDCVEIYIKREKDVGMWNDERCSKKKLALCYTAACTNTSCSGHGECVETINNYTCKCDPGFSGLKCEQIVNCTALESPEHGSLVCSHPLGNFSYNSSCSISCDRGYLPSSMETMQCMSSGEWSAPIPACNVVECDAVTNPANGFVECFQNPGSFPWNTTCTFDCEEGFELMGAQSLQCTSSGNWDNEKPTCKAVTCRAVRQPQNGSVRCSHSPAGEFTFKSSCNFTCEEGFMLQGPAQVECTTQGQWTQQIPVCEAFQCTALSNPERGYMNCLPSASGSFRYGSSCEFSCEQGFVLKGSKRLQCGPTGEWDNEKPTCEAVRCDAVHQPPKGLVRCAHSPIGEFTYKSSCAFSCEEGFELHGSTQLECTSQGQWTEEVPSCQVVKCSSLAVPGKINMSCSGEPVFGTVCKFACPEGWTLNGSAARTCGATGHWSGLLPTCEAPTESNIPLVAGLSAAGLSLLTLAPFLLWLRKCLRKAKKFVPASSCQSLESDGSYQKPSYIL
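System: HUVEC / Compound: single concentration / Signal: immunofluorescence imaging / Read-out: percent E-selectin-positive cells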
C2C12 statin = suppressors of statin myotoxicity in C2C12 myotubes, primary screen, cell-based, single point, plate reader; C2C12 myotubes + simvastatin, ATP luminescence, 48 h; scaled: DMSO 0, geranylgeraniol control 100; rescue of ATP level, % at 7.49 µM; 330,000 tested, 0.78% active; AID 602340, 2012;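 active = mean ATP rescue above about 67%, or every replicate alone reaching that limit, limit read from the data, passing the limit was not always enough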;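 note: myotubes were challenged with 10 µM simvastatin during compound exposure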
FGF22 binding = binders of human FGF22 protein, primary screen, FGF22 synaptogenesis inhibitor project, biophysical, thermal shift, single point | recombinant FGF22 thermal shift, SYPRO orange fluorescence; percent of sucrose octasulfate shift, DMSO zero | activity (Tm shift, normalised), % at 9.99 µM | 340,000 tested, 1.5% active;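 active = mean Tm shift, scaled 0 neutral to 100 positive control, at about 1.3% or above, every replicate too, limit read from the data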
PglD DTNB = C. jejuni PglD acetyltransferase inhibitors, primary screen, biochemical, DTNB colorimetric, single point; UDP-N-acetylbacillosamine N-acetyltransferase PglD (Campylobacter jejuni); purified PglD enzyme, DTNB colorimetric CoA detection; inhibition, % at 12.5 µM; 360,000 tested, 0.098% active; AID 602405, 2012; in the data active = inhibition above about 16%, passing the limit was not always enough
DENV2 CPE = inhibitors of DENV2 cytopathic effect, primary screen, cell-based, plate reader, single concentration. CPE inhibition, % at 9.99 µM. 350,000 tested, 1.7% active. AID 651640, 2012. DENV2-infected cells, cytopathic effect rescue; in the data active = CPE inhibition above about 20%, passing the limit was not always enough; tested in BHK-21 cells
XiGFP reactiv = activators of inactive X chromosome reactivation, primary screen, imaging, XiGFP fibroblasts, GFP high-content imaging, set 2; XiGFP mouse fibroblasts, % GFP-positive cells imaging, 3 d; cells co-treated with 5-aza-dC sensitizer; scaled so ellipticine positive control = 100%; activation, % at 7.58 µM; 360,000 tested, 0.055% active;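 active = mean normalized replicate activation at least 10% and every replicate at or above 10%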
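material = 68-5-11 XiGFP fibroblast line | medium = DMEM plus 5-aza-dC sensitizer | schedule = 3 days compound exposure | benchmarks = positive control ellipticine, 6 µM final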
Large screens that a line does not name were inactive.

CN(C(=O)C1Cc2c(-c3ccc(Cl)cc3)ccnc2O1)c1ccccc1 (stereo not given)	FGF22 binding 25 (no result: E-selectin induc)
CC(C)(C)OC(=O)N1CCC(NC(=O)c2[nH]cnc2C(=O)Nc2ccccc2)CC1	none
CCOC(=O)C1=CC[C@@H](c2ccc(OC)cc2)N(S(=O)(=O)c2ccc(C)cc2)[C@H]1CC	none
COc1ccc(/C=C(\CC(=O)O)c2nc3ccccc3o2)cc1	none (no result: E-selectin induc)
O=C(COC(=O)c1ccc2c(c1)OCO2)NC1CCCCC1	DENV2 CPE 21 (no result: E-selectin induc)
O=C(Cc1ccncc1)NCC[C@H]1CC[C@H](NC(=O)Nc2ccc(Cl)cc2)[C@@H](CO)O1	none
O=C(C[C@@H]1CC[C@H]2[C@@H](COC[C@H](O)CN2Cc2cc(F)ccc2F)O1)NCc1ccc(Cl)cc1	none
c1ccc2nc(SCc3cn4ccccc4n3)cnc2c1	FGF22 binding 43.1 (no result: E-selectin induc, C2C12 statin)
CSc1nc(Sc2ccc(Cl)cc2)c2ccccc2n1	C2C12 statin 146.4 (no result: E-selectin induc, FGF22 binding, DENV2 CPE, XiGFP reactiv)
Cc1ccc(C2=NC3(CCCCC3)NC2=S)cc1	DENV2 CPE 22 (no result: E-selectin induc, C2C12 statin, PglD DTNB)
O=C(NC(Cc1c[nH]c2ccccc12)C(=O)O)c1ccccc1 (stereo not given)	none (no result: E-selectin induc, FGF22 binding, DENV2 CPE, XiGFP reactiv)
N#Cc1ccc(C23OCCN2CCn2c3c3ccccc3[n+]2[O-])cc1 (stereo not given)	none
O=S(=O)(NC1CCN(Cc2ccc(OCCO)cc2)CC1)c1cc(C(F)(F)F)ccc1Cl	DENV2 CPE 29 (no result: E-selectin induc, C2C12 statin, XiGFP reactiv)
O=C(CNC(=O)c1ccccc1)N/N=C/c1cc(Br)ccc1O	none (no result: E-selectin induc, C2C12 statin, DENV2 CPE)
Cc1noc(C)c1S(=O)(=O)Nc1ccc2c(c1)C(=O)N([C@@H](C)CO)C[C@H](C)[C@@H](CN(C)Cc1ccc(C(=O)O)cc1)OCCCC[C@H](C)O2	DENV2 CPE 34 (no result: C2C12 statin)
O=C1c2ccccc2C(=O)N1CC(=O)N1c2ccccc2Sc2ccc(C(F)(F)F)cc21	DENV2 CPE 35.5 (no result: E-selectin induc)
O=[N+]([O-])c1ccc(Nc2nc(NC3CCCCC3)nc(N3CCCC3)n2)cc1	FGF22 binding 44 (no result: E-selectin induc, C2C12 statin, PglD DTNB, DENV2 CPE)
O=C(C1CCCCC1)N1CC(=O)N2[C@@H](CO)[C@H](c3ccc(C#CCc4ccccc4)cc3)[C@@H]2C1	none (no result: C2C12 statin, FGF22 binding, PglD DTNB)
OC[C@@H]1[C@H](c2ccccc2)C2(CN(Cc3nccs3)C2)N1Cc1cccnc1	none (no result: C2C12 statin, PglD DTNB)
C=CCNc1nc(C(=O)OCC(=O)NCc2ccccc2OC)cs1	DENV2 CPE 66 (no result: E-selectin induc)
C[C@H]1CN([C@@H](C)CO)C(=O)c2cc(NC(=O)Nc3ccc4c(c3)OCO4)ccc2O[C@@H]1CN(C)Cc1ccc(-c2ccccc2)cc1	none
